Measured values from ChEMBL document CHEMBL1122734, “A novel peptide delivery system involving peptidase activated prodrugs as antimicrobial agents. Synthesis and biological activity of peptidyl derivatives of 5-fluorouracil” (J Med Chem, 1984).
≈ marks a conversion by molar mass, not a printed value.

Columns and labels:
[1] = tested on: Candida albicans; assay: Compound is evaluated for disk diffusion assay of the activity against Candida albicans B-311 at 1.5 ug/disk; format: functional
Method in brief: (§1)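 Cells grown 7 h at 37 °C in trypticase soy broth with shaking at 250 rpm. 1 mL of culture was seeded into 1 L of yeast carbon base agar with lysine 200 µg/mL, and 15 mL was poured per plate. Peptides in water were loaded onto 6.35-mm paper disks. Plates were incubated 24 h at 37 °C and inhibition zones read.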

[2] = tested on: Candida albicans; assay: Compound is evaluated for minimum inhibitory concentrations against Candida albicans strain BC759; format: functional
Method in brief: (§2)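 Twofold broth dilution in yeast carbon base medium with lysine 200 µg/mL. Final inoculum was approximately 10^4-10^5 cfu/mL, incubated overnight at 37 °C. MIC was taken as the lowest concentration giving complete growth inhibition.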

[3] = tested on: Candida albicans; assay: Compound is evaluated for minimum inhibitory concentrations against Candida albicans strain B311; format: functional; method in brief: as §2
[4] = tested on: Candida albicans; assay: Compound is evaluated for minimum inhibitory concentrations against Candida albicans strain 3153A; format: functional; method in brief: as §2
[5] = tested on: Candida albicans; assay: Compound is evaluated for disk diffusion assay of the activity against Candida albicans B-311 at 6.0 ug/disk; format: functional; method in brief: as §1
[6] = tested on: Candida albicans; assay: Compound is evaluated for disk diffusion assay of the activity against Candida albicans B-311 at 3.0 ug/disk; format: functional; method in brief: as §1
[7] = tested on: Candida albicans; assay: Compound is evaluated for disk diffusion assay of the activity against Candida albicans B-311 at […]; format: functional
[8] = tested on: Candida albicans; assay: Compound is evaluated for disk diffusion assay of the activity against Candida albicans B-311 at 25.0 ug/disk; format: functional; method in brief: as §1
[9] = tested on: Escherichia coli; assay: Compound is evaluated for antagonistic activity against Escherichia coli M2626 at 3.0 ug/disk; format: functional
Method in brief: (§3)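 Disk diffusion on E. coli seeded agar plates. Culture grown in trypticase soy broth for 7 h at 37 °C with shaking at 250 rpm, then 1 mL per litre of agar medium; plates made as for C. albicans but with M-9 medium. Peptide in water absorbed onto 6.35-mm paper disks. Antagonism tested by placing a second disk with noninhibitory di- or tripeptide over the test disk. Plates incubated 24 h at 37 °C; inhibition zones read.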

[10] = tested on: Escherichia coli; assay: Compound is evaluated for antagonistic activity against Escherichia coli M2626 at 6.0 ug/disk; format: functional; method in brief: as §3
[11] = tested on: Escherichia coli; assay: 2 mg/disk of dialanine was codisked on the compound and evaluated for antagonistic activity against Escherichia coli M2626,at 6.0 ug/disk; format: functional; method in brief: as §3
[12] = tested on: Escherichia coli; assay: 2 mg/disk of dialanine was codisked on the compound and evaluated for antagonistic activity against Escherichia coli M2626,at 3.0 ug/disk; format: functional; method in brief: as §3
[13] = tested on: Escherichia coli; assay: Compound is evaluated for antagonistic activity against Escherichia coli M2626 at […]; format: functional
[14] = tested on: Escherichia coli; assay: Compound is evaluated for antagonistic activity against Escherichia coli M2626 at 1.5 ug/disk; format: functional; method in brief: as §3
[15] = tested on: Escherichia coli; assay: Compound is evaluated for antagonistic activity against Escherichia coli M2626 at 25.0 ug/disk; format: functional; method in brief: as §3
[16] = tested on: Escherichia coli; assay: 2 mg/disk of dialanine was codisked on the compound and evaluated for antagonistic activity against Escherichia coli M2626,at 1.5 ug/disk; format: functional; method in brief: as §3
[17] = tested on: Escherichia coli; assay: 2 mg/disk of dialanine was codisked on the compound and evaluated for antagonistic activity against Escherichia coli M2626,at […]; format: functional
[18] = Stability in water (H20) at the time of zero(0) hours, stability was measured by in the form of percent Fluoro uracil; format: physicochemical; conditions: buffer
Method in brief: (§4)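 A 1:1 mixture of the L,L and L,D peptide diastereomers was added at 0.5 mg/mL to distilled water and kept at 23 °C. Samples were taken over time, filtered through glass fiber, and analysed by RP-18 HPLC. Values are the percent free 5-FU formed.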

[19] = species on record: Mus musculus; assay: Stability in mouse serum at the time of 0.5 hours, stability was measured by in the form of percent Fluoro uracil; format: ADME
Method in brief: (§5)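 A 1:1 mixture of the L,L and L,D peptide diastereomers was added as powder to undiluted serum at 0.5 mg/mL and held at 37 °C. Samples were taken at time points, filtered through glass fiber, and analysed by reversed-phase (RP-18) HPLC. Values are the increase in percent free 5-FU.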

[20] = species on record: Mus musculus; assay: Stability in mouse serum at the time of 2.5 hours, stability was measured by in the form of percent Fluoro uracil; format: ADME; method in brief: as §5
[21] = species on record: Homo sapiens; assay: Stability in human serum at the time of 24 hours, stability was measured by in the form of percent Fluoro uracil; format: ADME; method in brief: as §5
[22] = species on record: Homo sapiens; assay: Stability in human serum at the time of 50 hours, stability was measured by in the form of percent Fluoro uracil; format: ADME; method in brief: as §5
[23] = species on record: Mus musculus; assay: Stability in mouse serum at the time of 5 hours, stability was measured by in the form of percent Fluoro uracil; format: ADME; method in brief: as §5
[24] = species on record: Homo sapiens; assay: Stability in human serum at the time of 5 hours, stability was measured by in the form of percent Fluoro uracil; format: ADME; method in brief: as §5
[25] = species on record: Homo sapiens; assay: Stability in human serum at the time of 0.5 hours, stability was measured by in the form of percent Fluoro uracil; format: ADME; method in brief: as §5
[26] = species on record: Homo sapiens; assay: Stability in human serum at the time of zero(0) hours, stability was measured by in the form of percent Fluoro uracil; format: ADME; method in brief: as §5
[27] = species on record: Homo sapiens; assay: Stability in human serum at the time of 1.5 hours, stability was measured by in the form of percent Fluoro uracil; format: ADME; method in brief: as §5
[28] = species on record: Mus musculus; assay: Stability in mouse serum at the time of 1.5 hours, stability was measured by in the form of percent Fluoro uracil; format: ADME; method in brief: as §5
[29] = species on record: Mus musculus; assay: Stability in mouse serum at the time of zero(0) hours, stability was measured by in the form of percent Fluoro uracil; format: ADME; method in brief: as §5
[30] = Stability in water (H20) at the time of 240 hours, stability was measured by in the form of percent Fluoro uracil; format: physicochemical; conditions: buffer; method in brief: as §4
[31] = species on record: Mus musculus; assay: Stability in mouse serum at the time of 24 hours, stability was measured by in the form of percent Fluoro uracil; format: ADME; method in brief: as §5
[32] = Candida albicans, read-out: MIC

Structure (SMILES)	Activity [1]	MIC [2] [µg/mL]	MIC [3] [µg/mL]	MIC [4] [µg/mL]	Activity [5]	Activity [6]	Activity [7]	Activity [8]	Zone size [9] [mm]	Zone size [10] [mm]	MIC [2, 32] [µg/mL]	Zone size [11] [mm]	Zone size [12] [mm]	Zone size [13] [mm]	MIC [3, 32] [µg/mL]	MIC [4, 32] [µg/mL]	Zone size [14] [mm]	Zone size [15] [mm]	Zone size [16] [mm]	Zone size [17] [mm]	also measured
C[C@H](N)C(=O)N[C@@H](C(=O)O)n1cc(F)c(=O)[nH]c1=O (stereo in doubt; 8a(L,L))	16	1.6 (≈ 5.83 µM)	12.5 (≈ 45.6 µM)	12.5 (≈ 45.6 µM)	22	20	26	30	–	–	–	–	–	–	–	–	–	–	–	–	–
O=c1[nH]cc(F)c(=O)[nH]1 [FLUOROURACIL]	22	–	–	–	30	30	40	44	38	40	1 (≈ 7.69 µM)	40	38	41	4 (≈ 30.8 µM)	1 (≈ 7.69 µM)	33	46	33	41	–
C[C@H](N)C(=O)N[C@@H](C(=O)O)n1cc(F)c(=O)[nH]c1=O (stereo in doubt; 8b(L,D))	0	>100	>100	>100	0	0	0	0	–	–	–	–	–	–	–	–	–	–	–	–	–
C[C@H](N)C(=O)NC(C(=O)O)n1cc(F)c(=O)[nH]c1=O (some centres undefined)	–	–	–	–	–	–	–	–	25	27	6.3 (≈ 23 µM)	0	0	26	25 (≈ 91.2 µM)	25 (≈ 91.2 µM)	22	31	0	0	Serum stability [18]: 0; Serum stability [19]: 12; Serum stability [20]: 36; Serum stability [21]: 16; Serum stability [22]: 25; Serum stability [23]: 43; Serum stability [24]: 15; Serum stability [25]: 3; Serum stability [26]: 0; Serum stability [27]: 7; Serum stability [28]: 27; Serum stability [29]: 0; Serum stability [30]: 9; Serum stability [31]: 53
